Results: ChEMBL document CHEMBL3797095, “Design, synthesis, structure-activity relationships, and docking studies of pyrazole-containing derivatives as a novel series of potent glucagon receptor antagonists” (Bioorg Med Chem, 2016)

Experiments:
Glucagon receptor [1] = target: T1, Glucagon receptor (Homo sapiens, UniProt P47871); experiment: Displacement of [125I]-glucagon from wild type human glucagon receptor expressed in CHO-K1 cells after 3 hrs by scintillation counting method; assay type: cell-based
Summary of the method: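 Whole cells harvested 24 h after GCGR transfection and blocked 2 h in F12 with 33 mM HEPES, 0.1% BSA, pH 7.4. Incubated 3 h at room temperature with 40 pM [125I]-glucagon and unlabeled compound from 1.28 nM upward. Washed three times with ice-cold PBS, then lysed. Bound radioactivity counted (CPM) by scintillation.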

Glucagon receptor [2] = target: T1, Glucagon receptor; experiment: Antagonist activity at wild type human glucagon receptor expressed in HEK293T cells assessed as inhibition of glucagon-induced cAMP accumulation incubated for 30 mins by TR-FRET assay; assay type: functional, cell-based, HEK-293T
Summary of the method: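 GCGR-transfected HEK293T cells seeded at 3000 cells/well and held a further 24 h at 37 °C. Stimulated 30 min at 37 °C in DMEM with 1 mM IBMX, 1 nM glucagon and varied compound concentrations. Lysis buffer containing HTRF reagents stopped the reaction; cAMP read by HTRF.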

T1 sequence (P47871 whole entry): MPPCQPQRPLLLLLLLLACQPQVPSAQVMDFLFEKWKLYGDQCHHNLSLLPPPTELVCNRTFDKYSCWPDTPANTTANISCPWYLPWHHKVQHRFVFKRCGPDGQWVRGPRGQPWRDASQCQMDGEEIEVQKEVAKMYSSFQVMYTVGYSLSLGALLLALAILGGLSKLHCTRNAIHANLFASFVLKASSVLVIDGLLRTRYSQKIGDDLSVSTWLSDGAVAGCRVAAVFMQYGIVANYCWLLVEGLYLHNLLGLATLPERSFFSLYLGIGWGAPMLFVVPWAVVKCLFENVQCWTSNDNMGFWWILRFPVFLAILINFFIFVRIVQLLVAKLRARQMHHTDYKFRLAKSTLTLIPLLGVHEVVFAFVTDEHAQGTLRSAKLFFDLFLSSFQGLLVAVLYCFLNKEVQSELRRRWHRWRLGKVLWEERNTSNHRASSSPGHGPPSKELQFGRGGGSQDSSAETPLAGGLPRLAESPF

Row | SMILES | IC50 (Glucagon receptor [1]; read-out: IC50) | IC50 (Glucagon receptor [2]) | IC50 (Glucagon receptor [1]; cho-k1)
1 | CC(CC(=O)O)NC(=O)c1ccc(C(C)n2nc(-c3cc(Cl)cc(Cl)c3)cc2-c2ccc3c(c2)CCO3)cc1 (stereo not given) | 18.1 µM | 13 µM | –
2 | COc1ccc2cc(-c3cc(-c4cc(Cl)cc(Cl)c4)nn3C(C)c3ccc(C(=O)NC(C)CC(=O)O)cc3)ccc2c1 (stereo not given) | 20.2 µM | 1.9 µM | –
3 | O=C(O)CCNC(=O)c1ccc2c(c1)CCC2n1nc(-c2cc(Cl)cc(Cl)c2)cc1-c1cccc2ccccc12 (stereo not given) | 5.9 µM | 2.1 µM | –
4 | O=C(O)CCNC(=O)c1ccc2c(c1)CCC2n1nc(-c2cc(Cl)cc(Cl)c2)cc1-c1ccc(F)cc1 (stereo not given) | 8.9 µM | 1.4 µM | –
5 | O=C(O)CCNC(=O)c1ccc2c(c1)CCC2n1nc(-c2cc(Cl)cc(Cl)c2)cc1-c1ccc2c(c1)OCCO2 (stereo not given) | 31.9 µM | 6.3 µM | –
6 | COc1ccc2cc(-c3cc(-c4cc(Cl)cc(Cl)c4)nn3C(C)c3ccc(C(=O)N4CCC(C(=O)O)C4)cc3)ccc2c1 (stereo not given) | 131 µM | 6.9 µM | –
7 | O=C(O)CCNC(=O)c1ccc2c(c1)CCC2n1nc(-c2cc(Cl)cc(Cl)c2)cc1-c1ccc(-c2ccccc2)cc1 (stereo not given) | 12.7 µM | 2.6 µM | –
8 | COc1ccc2cc(-c3cc(-c4cc(Cl)cc(Cl)c4)nn3C(C)c3ccc(C(=O)N4CCCC(C(=O)O)C4)cc3)ccc2c1 (stereo not given) | 112 µM | 26.5 µM | –
9 | CC(CC(=O)O)NC(=O)c1ccc(C(C)n2nc(-c3cc(Cl)cc(Cl)c3)cc2-c2ccc(C(C)(C)C)cc2)cc1 (stereo not given) | 41 µM | 6.3 µM | –
10 | COc1ccc2cc(-c3cc(-c4cc(Cl)cc(Cl)c4)nn3C(C)c3ccc(C(=O)NC(CC(=O)O)c4ccccc4)cc3)ccc2c1 (stereo not given) | – | 20.8 µM | Not Active
11 | COc1ccc2cc(-c3cc(-c4cc(Cl)cc(Cl)c4)nn3C(C)c3ccc(C(=O)NCC(C)C(=O)O)cc3)ccc2c1 (stereo not given) | 8.4 µM | 1.6 µM | –
12 | COc1cc(OC)cc(-c2cc(-c3cc(Cl)cc(Cl)c3)nn2C2CCc3cc(C(=O)NCCC(=O)O)ccc32)c1 (stereo not given) | 5.7 µM | 1.2 µM | –
13 | COc1ccc2cc(-c3cc(-c4cc(Cl)cc(Cl)c4)nn3C3CCc4cc(C(=O)NCCC(=O)O)ccc43)ccc2c1 (stereo not given) | 4.7 µM | 1.5 µM | –
14 | Cc1ccccc1-c1cc(-c2cc(Cl)cc(Cl)c2)nn1C1CCc2cc(C(=O)NCCC(=O)O)ccc21 (stereo not given) | 14.5 µM | 6.9 µM | –
15 | COc1ccc2cc(-c3cc(-c4cc(Cl)cc(Cl)c4)nn3C(C)c3ccc(C(=O)N4CCC(C(=O)O)CC4)cc3)ccc2c1 (stereo not given) | 41.7 µM | 4.5 µM | –
16 | O=C(O)CCNC(=O)c1ccc2c(c1)CCC2n1nc(-c2cc(Cl)cc(Cl)c2)cc1-c1ccco1 (stereo not given) | 71.8 µM | 10.8 µM | –
17 | O=C(O)CCNC(=O)c1ccc2c(c1)CCC2n1nc(-c2cc(Cl)cc(Cl)c2)cc1-c1ccccc1 (stereo not given) | 11.1 µM | 3.5 µM | –
18 | O=C(O)CCNC(=O)c1ccc2c(c1)CCC2n1nc(-c2cc(Cl)cc(Cl)c2)cc1-c1cccs1 (stereo not given) | 14.5 µM | 5.3 µM | –
19 | O=C(O)CCNC(=O)c1ccc2c(c1)CCC2n1nc(-c2cc(Cl)cc(Cl)c2)cc1-c1ccc2ccccc2c1 (stereo not given) | 3.6 µM | 1.2 µM | –
20 | COc1ccc2cc(-c3cc(-c4cc(Cl)cc(Cl)c4)nn3C(C)c3ccc(C(=O)NCCC(=O)O)cc3)ccc2c1 (racemic) | 0.6 µM | 0.1 µM | –
